Six compounds from ChEMBL document CHEMBL3751740, “New MKLP-2 inhibitors in the paprotrain series: Design, synthesis and biological evaluations” (Bioorg Med Chem, 2016) can be followed below.

Molecules are shown by their SMILES. Calls of active or inactive are those of the source. The calls are words filed in the database; no cut-off is given here.

Assay [1] can be described thus: (§1) Inhibition of sheep brain tubulin polymerization by UV spectrophotometric analysis. Details: species or system Ovis aries. An outline of the steps: (§2)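 Tubulin purified from sheep brain by two assembly/disassembly cycles, about 2–3 mg/mL in 0.1 M MES, 0.5 mM MgCl2, 1 mM EGTA, 1 mM GTP, pH 6.6. Compound in DMSO added at 0 °C, then moved to a 37 °C thermostated cell. Assembly followed by turbidity at 350 nm for a few min.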

The species named for assay [2] is Ovis aries. The assay is described as §1. Details: concentration or dose not given beside the values. Particulars: concentration not given here. An outline of the steps:
as §2

Assay [3] has as its system KB. Put plainly: Growth inhibition of human KB cells at 10 uM after 72 hrs by MTS assay. Format: functional. Particulars: read-out: GI. An outline of the steps: (§3)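 KB cells were grown in DMEM with 25 mM glucose and 10% FCS at 37 °C, 5% CO2, and seeded at 500 cells/well. 24 h later, compound in DMSO (1% final) was added at 10 µM or 1 µM for 72 h; controls received DMSO alone. Runs were in duplicate. Viable cells were read with MTS at 490 nm.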

For assay [4], the species on record is Ovis aries. Put plainly: Inhibition of sheep brain microtubule disassembly by UV spectrophotometric analysis. Further details: concentration or dose not given beside the values.
For assay [5], the target named is T1, Kinesin-like protein KIF20A (Homo sapiens, UniProt O95235).
T1 sequence (O95235 whole entry): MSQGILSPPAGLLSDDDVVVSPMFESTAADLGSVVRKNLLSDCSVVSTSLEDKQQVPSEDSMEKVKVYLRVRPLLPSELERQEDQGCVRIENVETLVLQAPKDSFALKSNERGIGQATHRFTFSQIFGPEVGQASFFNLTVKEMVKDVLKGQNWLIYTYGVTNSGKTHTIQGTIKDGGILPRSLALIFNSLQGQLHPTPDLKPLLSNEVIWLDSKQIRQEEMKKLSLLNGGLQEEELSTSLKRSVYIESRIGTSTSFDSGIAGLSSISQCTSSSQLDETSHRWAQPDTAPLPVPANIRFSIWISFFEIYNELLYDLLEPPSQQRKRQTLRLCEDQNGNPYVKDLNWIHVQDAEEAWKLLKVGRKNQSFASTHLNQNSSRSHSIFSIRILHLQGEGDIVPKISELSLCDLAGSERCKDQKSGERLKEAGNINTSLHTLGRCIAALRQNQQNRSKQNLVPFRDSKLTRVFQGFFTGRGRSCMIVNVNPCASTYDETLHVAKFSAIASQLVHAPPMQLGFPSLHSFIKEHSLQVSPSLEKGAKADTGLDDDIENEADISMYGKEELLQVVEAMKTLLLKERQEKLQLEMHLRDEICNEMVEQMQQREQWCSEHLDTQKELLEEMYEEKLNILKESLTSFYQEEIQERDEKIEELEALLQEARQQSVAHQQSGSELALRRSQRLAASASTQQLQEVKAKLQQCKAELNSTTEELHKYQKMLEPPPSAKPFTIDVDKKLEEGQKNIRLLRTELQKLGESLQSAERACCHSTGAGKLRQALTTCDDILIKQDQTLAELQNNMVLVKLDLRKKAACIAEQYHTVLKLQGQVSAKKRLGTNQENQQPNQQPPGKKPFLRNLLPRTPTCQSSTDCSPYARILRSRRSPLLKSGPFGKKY
Put plainly: Inhibition of N-terminal MKLP2 (56 to 505 residues) ATPase basal activity isolated from human hepatocellular carcinoma cells by pyruvate kinase/lactate dehydrogenase enzyme linked assay.

For assay [6], the target named is T1, Kinesin-like protein KIF20A. Put plainly: Inhibition of microtubule-stimulated N-terminal MKLP-2 (56 to 505 residues) ATPase activity isolated from human hepatocellular carcinoma cells by pyruvate kinase/lactate dehydrogenase enzyme linked assay.
The test system of assay [7] is KB. The assay is described as follows: Growth inhibition of human KB cells after 72 hrs by MTS assay. The class given is functional.
Another assay relates to HT-29. The assay is described as follows: Growth inhibition of human HT-29 cells incubated for 4 days by WST-1 assay. Particulars: HT-29, 96 h. The class given is functional. An outline of the steps: (§4)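 Cells were kept at 37 °C under 5% CO2 and plated on day 0 at 500–5000 cells/well. On day 1 they received ten concentrations from 0.0025 to 50 µM (final), in triplicate. On day 4 WST-1 was added, followed by 30 min–4 h incubation and absorbance at 450 nm. GI50 is the concentration killing 50% of cells.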

A further assay has as its system K562. The assay is described as follows: Growth inhibition of human K562 cells incubated for 4 days by WST-1 assay. Format: functional. The conditions noted are these: K562, 96 h. An outline of the steps: as §4
In general terms: Tetrazolium assays rely on reduction of a dye to a coloured formazan, in cell work by metabolically active cells.

The next assay concerns HepG2. Put plainly: Growth inhibition of human HepG2 cells incubated for 4 days by WST-1 assay. The class given is functional. The conditions noted are these: HepG2, 96 h. A digest of the protocol: as §4
The species entered for assay [8] is Ovis aries. Put plainly: Induction of sheep brain microtubule disassembly by UV spectrophotometric analysis. A digest of the protocol: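 Sheep brain tubulin, purified by two assembly/disassembly cycles and held in MES buffer with GTP at pH 6.6, was polymerized at 37 °C for 10 min. Compound was then added to the MTs at 0 °C and depolymerization was followed over the next few minutes by turbidity at 350 nm.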

Another assay relates to MCF7. The assay is described as follows: Growth inhibition of human MCF7 cells incubated for 4 days by WST-1 assay. Format: functional. The conditions noted are these: MCF7, 96 h. An outline of the steps:
as §4

The test system of the next assay is A549. Put plainly: Growth inhibition of human A549 cells incubated for 4 days by WST-1 assay. The class given is functional. The conditions noted are these: A549, 96 h. An outline of the steps:
as §4

Assay [9] can be described thus: Growth inhibition of human PK59 cells incubated for 4 days by WST-1 assay. Particulars: PK-59, 96 h. The class given is functional. A digest of the protocol:
as §4

In a further assay the test system is MDA-MB-231. The assay is described as follows: Growth inhibition of human MDA-MB-231 cells incubated for 4 days by WST-1 assay. Format: functional. Particulars: MDA-MB-231, 96 h. A digest of the protocol: as §4
Assay [10] in a line: Growth inhibition of human HCT116 cells incubated for 4 days by WST-1 assay. The class given is functional. The conditions noted are these: HCT-116, 96 h. A digest of the protocol: as §4
Assay [11] is described as follows: Growth inhibition of human MIAPaCa2 cells incubated for 4 days by WST-1 assay. The class given is functional. The conditions noted are these: MIA PaCa-2, 96 h. A digest of the protocol:
as §4

Another assay concerns NCI-H460. The assay is described as follows: Growth inhibition of human NCI-H460 cells incubated for 4 days by WST-1 assay. The class given is functional. The conditions noted are these: NCI-H460, 96 h. A digest of the protocol:
as §4

Assay [12] relates to KB. The assay is described as follows: Growth inhibition of human KB cells at 1 uM after 72 hrs by MTS assay. Format: functional. Particulars: read-out: GI. An outline of the steps:
as §3

Broadly, the IC50 is the concentration at which inhibition is half-maximal. As a reminder, the inhibition is how much of the control response was suppressed. Regarding `COc1ccc2c(c1)c(/C(C#N)=C/c1cccnc1)cn2C`, the IC50 in assay [1] is 115 µM; in assay [5], “Not Active”; in [6], “Not Active”. Further, the inhibition in the assay listed under Ovis aries [2] was determined as 53%. Besides, in the assay on KB [3], the inhibition of growth at 10 µM amounted to 33%. Besides, in the assay filed under Ovis aries [4], the Activity turned out to be 15%.
In general, GI50 refers to the concentration that inhibits growth by half. `CC(=O)O[C@@]12CO[C@@H]1C[C@H](O)[C@@]1(C)C(=O)[C@H](O)C3=C(C)[C@@H](OC(=O)[C@H](O)[C@@H](NC(=O)OC(C)(C)C)c4ccccc4)C[C@@](O)([C@@H](OC(=O)c4ccccc4)[C@H]21)C3(C)C` [DOCETAXEL ANHYDROUS]: the 50% growth inhibitory concentration (GI50) with KB [7] turned out to be 0.00013 µM. For the same compound, the IC50 result in [5] and in assay [6] was “Not Active” each time.
Broadly, the IC25 is the concentration needed for an effect of 25%. `N#C/C(=C\c1cccnc1)c1c[nH]c2ccccc12` registered an inhibition in the assay listed under Ovis aries [2] of 11%. The GI50 in the assay with HT-29 is above 50 µM; in the assay on K562 it was 21.6 µM; with HepG2, above 50 µM; in the assay with MCF7 it was above 50 µM; in the assay with A549 it was above 50 µM; in assay [9], above 50 µM. For the same compound, the GI50 (with MDA-MB-231; in assay [10]; in [11]; in the assay on NCI-H460) was above 50 µM throughout. The IC25 in the assay with HT-29 was determined as 7.5 µM; in the assay on MCF7 it was 28.6 µM; in the assay on NCI-H460, 18.5 µM. Further, the inhibition of growth at 10 µM in the assay on KB [3] turned out to be 27%. Further, the result in the assay filed under Ovis aries [8] was inactive.
The compound `COc1cc2c(c(OC)c1OC)-c1ccc(OC)c(=O)cc1[C@@H](NC(C)=O)CC2` [COLCHICINE] displayed a GI50 in the assay on KB [7] of 0.0042 µM. The IC50 result in assay [5] and in assay [6] was “Not Active” in each case.
Take `COc1ccc(/C=C(\C#N)c2c[nH]c3ccccc23)c(OC)c1`: in the assay on KB [12], the inhibition of growth at 1 µM is 35%. The figures for the half-inhibitory concentration (IC50) in assay [1], in assay [5] and in assay [6] were 12 µM, “Not Active” and “Not Active”, respectively. Moreover, in the assay filed under Ovis aries [2], the inhibition came to 76%. In the assay on KB [3], the inhibition of growth at 10 µM stood at 99%. For the same compound, the outcome in the assay listed under Ovis aries [8] was inactive.
As to `CC(=O)O[C@H]1C(=O)[C@@]2(C)[C@H]([C@H](OC(=O)c3ccccc3)[C@]3(O)C[C@H](OC(=O)[C@H](O)[C@@H](NC(=O)c4ccccc4)c4ccccc4)C(C)=C1C3(C)C)[C@]1(OC(C)=O)CO[C@@H]1C[C@@H]2O` [PACLITAXEL], the values for the IC50 in [1], in assay [5] and in assay [6] were 1 µM, “Not Active” and “Not Active”, respectively. The compound further gave a GI50 with KB [7] of 0.001 µM.
